Reference: ChEMBL document CHEMBL4689842, “EUbOPEN Chemogenomics Library wave 1” (2021)

Legend:
Format in all cases: toxicity, cell-based
Fibroblast [1] = test: Multiplex assay against human fibroblast
Procedure, shortened: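 Values for tubulin, mitochondrial-mass and membrane-permeability phenotypes are per cents of cells with healthy nuclei. These cells were identified by CellPathfinder machine-learning gating of live cells that had been stained at seeding with Hoechst33342, BioTracker Green Microtubule Cytoskeleton Dye, MitoTracker Red and Annexin V Alexa Fluor 680 and imaged on a CQ1 microscope at 37°C and 5% CO2 after compound addition. The gating first set Hoechst high-intensity objects apart from normal cells, then split normal cells into healthy, pyknosed or fragmented nuclei, and pyknosed cells into mitotic or apoptotic.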

HEK-293T = test: Incucyte cell viability with HEK293T; details: human, 10 µM, compound concentration 10 uM; note: filed as whole numbers so only -1 and 0 and 1 occur
Fibroblast [2] = test: Incucyte cell viability with human fibroblast; details: 10 µM, compound concentration 10 uM; note: filed as whole numbers so only -1 and 0 and 1 occur
U2OS = test: Incucyte cell viability with U2OS; details: human, 10 µM, compound concentration 10 uM; note: filed as whole numbers so only -1 and 0 and 1 occur
[3] = 12 h, 1 µM, compound concentration 1 uM, replicate 1
[4] = 12 h, 1 µM, compound concentration 1 uM, replicate 2
[5] = 12 h, 10 µM, compound concentration 10 uM, replicate 1
[6] = 12 h, 10 µM, compound concentration 10 uM, replicate 2
[7] = 24 h, 1 µM, compound concentration 1 uM, replicate 1
[8] = 24 h, 1 µM, compound concentration 1 uM, replicate 2
[9] = 24 h, 10 µM, compound concentration 10 uM, replicate 1
[10] = 24 h, 10 µM, compound concentration 10 uM, replicate 2
[11] = 48 h, 1 µM, compound concentration 1 uM, replicate 1
[12] = 48 h, 1 µM, compound concentration 1 uM, replicate 2
[13] = 48 h, 10 µM, compound concentration 10 uM, replicate 1
[14] = 48 h, 10 µM, compound concentration 10 uM, replicate 2
[15] = 0 h, replicate number 1, timepoint 0 hours
[16] = 6 h, replicate number 1, timepoint 6 hours
[17] = 12 h, replicate number 1, timepoint 12 hours
[18] = 18 h, replicate number 1, timepoint 18 hours
[19] = 24 h, replicate number 1, timepoint 24 hours

O=C(O)c1ccc2cc(-c3ccc(O)c(C45CC6CC(CC(C6)C4)C5)c3)ccc2c1 [O-DEMETHYLATED ADAPALENE] was tested, and the “Population Apoptotic (%)” value (Fibroblast [1]; [3]) was 57%, the “Population Fragmented Nuclei (%)” value (Fibroblast [1]; [3]) was 36% and the “Population Healthy Nuclei (%)” value (Fibroblast [1]; [3]) was 20%. For the same molecule, the “Population Hoechst High Intensity Objects (%)” value (Fibroblast [1]; [3]) was 18%, the “Population Membrane Permeable-Phenotype (%)” value (Fibroblast [1]; [3]) was 31% and the “Population Mitochondria Different-Phenotype (%)” value (Fibroblast [1]; [3]) was 21%. For the same molecule, the “Population Mitotic Cells (%)” value (Fibroblast [1]; [3]) was 42%, the “Population Normal (%)” value (Fibroblast [1]; [3]) was 81% and the “Population Pyknosed Nuclei (%)” value (Fibroblast [1]; [3]) was 43%. The “Population Tubulin-Different-Phenotype (%)” value (Fibroblast [1]; [3]) was 60%, the “Total Cell Count” value (Fibroblast [1]; [3]) was 249 and the “Population Apoptotic (%)” value (Fibroblast [1]; [4]) was 100%. For the same molecule, the “Population Fragmented Nuclei (%)” value (Fibroblast [1]; [4]) was 8%, the “Population Healthy Nuclei (%)” value (Fibroblast [1]; [4]) was 87% and the “Population Hoechst High Intensity Objects (%)” value (Fibroblast [1]; [4]) was 9%. The “Population Membrane Permeable-Phenotype (%)” value (Fibroblast [1]; [4]) was 6%, the “Population Mitochondria Different-Phenotype (%)” value (Fibroblast [1]; [4]) was 16% and the “Population Mitotic Cells (%)” value (Fibroblast [1]; [4]) was 0%. The “Population Normal (%)” value (Fibroblast [1]; [4]) was 90%, the “Population Pyknosed Nuclei (%)” value (Fibroblast [1]; [4]) was 3% and the “Population Tubulin-Different-Phenotype (%)” value (Fibroblast [1]; [4]) was 16%. For the same molecule, the “Total Cell Count” value (Fibroblast [1]; [4]) was 62, the “Population Apoptotic (%)” value (Fibroblast [1]; [5]) was 72% and the “Population Fragmented Nuclei (%)” value (Fibroblast [1]; [5]) was 32%. The “Population Healthy Nuclei (%)” value (Fibroblast [1]; [5]) was 37%, the “Population Hoechst High Intensity Objects (%)” value (Fibroblast [1]; [5]) was 16% and the “Population Membrane Permeable-Phenotype (%)” value (Fibroblast [1]; [5]) was 44%. For the same molecule, the “Population Mitochondria Different-Phenotype (%)” value (Fibroblast [1]; [5]) was 0%, the “Population Mitotic Cells (%)” value (Fibroblast [1]; [5]) was 27% and the “Population Normal (%)” value (Fibroblast [1]; [5]) was 83%. The “Population Pyknosed Nuclei (%)” value (Fibroblast [1]; [5]) was 30%, the “Population Tubulin-Different-Phenotype (%)” value (Fibroblast [1]; [5]) was 33% and the “Total Cell Count” value (Fibroblast [1]; [5]) was 115. The “Population Apoptotic (%)” value (Fibroblast [1]; [6]) was 100%, the “Population Fragmented Nuclei (%)” value (Fibroblast [1]; [6]) was 11% and the “Population Healthy Nuclei (%)” value (Fibroblast [1]; [6]) was 87%. For the same molecule, the “Population Hoechst High Intensity Objects (%)” value (Fibroblast [1]; [6]) was 2%, the “Population Membrane Permeable-Phenotype (%)” value (Fibroblast [1]; [6]) was 1% and the “Population Mitochondria Different-Phenotype (%)” value (Fibroblast [1]; [6]) was 16%. The “Population Mitotic Cells (%)” value (Fibroblast [1]; [6]) was 0%, the “Population Normal (%)” value (Fibroblast [1]; [6]) was 97% and the “Population Pyknosed Nuclei (%)” value (Fibroblast [1]; [6]) was 1%. The “Population Tubulin-Different-Phenotype (%)” value (Fibroblast [1]; [6]) was 25%, the “Total Cell Count” value (Fibroblast [1]; [6]) was 83 and the “Population Apoptotic (%)” value (Fibroblast [1]; [7]) was 53%. For the same molecule, the “Population Fragmented Nuclei (%)” value (Fibroblast [1]; [7]) was 35%, the “Population Healthy Nuclei (%)” value (Fibroblast [1]; [7]) was 20% and the “Population Hoechst High Intensity Objects (%)” value (Fibroblast [1]; [7]) was 23%. For the same molecule, the “Population Membrane Permeable-Phenotype (%)” value (Fibroblast [1]; [7]) was 29%, the “Population Mitochondria Different-Phenotype (%)” value (Fibroblast [1]; [7]) was 18% and the “Population Mitotic Cells (%)” value (Fibroblast [1]; [7]) was 46%. For the same molecule, the “Population Normal (%)” value (Fibroblast [1]; [7]) was 76%, the “Population Pyknosed Nuclei (%)” value (Fibroblast [1]; [7]) was 43% and the “Population Tubulin-Different-Phenotype (%)” value (Fibroblast [1]; [7]) was 45%. For the same molecule, the “Total Cell Count” value (Fibroblast [1]; [7]) was 236, the “Population Apoptotic (%)” value (Fibroblast [1]; [8]) was 100% and the “Population Fragmented Nuclei (%)” value (Fibroblast [1]; [8]) was 7%. For the same molecule, the “Population Healthy Nuclei (%)” value (Fibroblast [1]; [8]) was 89%, the “Population Hoechst High Intensity Objects (%)” value (Fibroblast [1]; [8]) was 6% and the “Population Membrane Permeable-Phenotype (%)” value (Fibroblast [1]; [8]) was 6%. For the same molecule, the “Population Mitochondria Different-Phenotype (%)” value (Fibroblast [1]; [8]) was 30%, the “Population Mitotic Cells (%)” value (Fibroblast [1]; [8]) was 0% and the “Population Normal (%)” value (Fibroblast [1]; [8]) was 93%. For the same molecule, the “Population Pyknosed Nuclei (%)” value (Fibroblast [1]; [8]) was 3%, the “Population Tubulin-Different-Phenotype (%)” value (Fibroblast [1]; [8]) was 18% and the “Total Cell Count” value (Fibroblast [1]; [8]) was 60. The “Population Apoptotic (%)” value (Fibroblast [1]; [9]) was 57%, the “Population Fragmented Nuclei (%)” value (Fibroblast [1]; [9]) was 28% and the “Population Healthy Nuclei (%)” value (Fibroblast [1]; [9]) was 42%. For the same molecule, the “Population Hoechst High Intensity Objects (%)” value (Fibroblast [1]; [9]) was 21%, the “Population Membrane Permeable-Phenotype (%)” value (Fibroblast [1]; [9]) was 55% and the “Population Mitochondria Different-Phenotype (%)” value (Fibroblast [1]; [9]) was 0%. For the same molecule, the “Population Mitotic Cells (%)” value (Fibroblast [1]; [9]) was 42%, the “Population Normal (%)” value (Fibroblast [1]; [9]) was 78% and the “Population Pyknosed Nuclei (%)” value (Fibroblast [1]; [9]) was 29%. For the same molecule, the “Population Tubulin-Different-Phenotype (%)” value (Fibroblast [1]; [9]) was 44%, the “Total Cell Count” value (Fibroblast [1]; [9]) was 113 and the “Population Apoptotic (%)” value (Fibroblast [1]; [10]) was 0%. The “Population Fragmented Nuclei (%)” value (Fibroblast [1]; [10]) was 14%, the “Population Healthy Nuclei (%)” value (Fibroblast [1]; [10]) was 81% and the “Population Hoechst High Intensity Objects (%)” value (Fibroblast [1]; [10]) was 7%. The “Population Membrane Permeable-Phenotype (%)” value (Fibroblast [1]; [10]) was 7%, the “Population Mitochondria Different-Phenotype (%)” value (Fibroblast [1]; [10]) was 26% and the “Population Mitotic Cells (%)” value (Fibroblast [1]; [10]) was 100%. The “Population Normal (%)” value (Fibroblast [1]; [10]) was 92%, the “Population Pyknosed Nuclei (%)” value (Fibroblast [1]; [10]) was 3% and the “Population Tubulin-Different-Phenotype (%)” value (Fibroblast [1]; [10]) was 28%. The “Total Cell Count” value (Fibroblast [1]; [10]) was 83, the “Population Apoptotic (%)” value (Fibroblast [1]; [11]) was 78% and the “Population Fragmented Nuclei (%)” value (Fibroblast [1]; [11]) was 61%. For the same molecule, the “Population Healthy Nuclei (%)” value (Fibroblast [1]; [11]) was 26%, the “Population Hoechst High Intensity Objects (%)” value (Fibroblast [1]; [11]) was 43% and the “Population Membrane Permeable-Phenotype (%)” value (Fibroblast [1]; [11]) was 2%. For the same molecule, the “Population Mitochondria Different-Phenotype (%)” value (Fibroblast [1]; [11]) was 15%, the “Population Mitotic Cells (%)” value (Fibroblast [1]; [11]) was 21% and the “Population Normal (%)” value (Fibroblast [1]; [11]) was 56%. For the same molecule, the “Population Pyknosed Nuclei (%)” value (Fibroblast [1]; [11]) was 12%, the “Population Tubulin-Different-Phenotype (%)” value (Fibroblast [1]; [11]) was 5% and the “Total Cell Count” value (Fibroblast [1]; [11]) was 267. For the same molecule, the “Population Apoptotic (%)” value (Fibroblast [1]; [12]) was 71%, the “Population Fragmented Nuclei (%)” value (Fibroblast [1]; [12]) was 18% and the “Population Healthy Nuclei (%)” value (Fibroblast [1]; [12]) was 71%. The “Population Hoechst High Intensity Objects (%)” value (Fibroblast [1]; [12]) was 14%, the “Population Membrane Permeable-Phenotype (%)” value (Fibroblast [1]; [12]) was 11% and the “Population Mitochondria Different-Phenotype (%)” value (Fibroblast [1]; [12]) was 1%. For the same molecule, the “Population Mitotic Cells (%)” value (Fibroblast [1]; [12]) was 28%, the “Population Normal (%)” value (Fibroblast [1]; [12]) was 85% and the “Population Pyknosed Nuclei (%)” value (Fibroblast [1]; [12]) was 9%. For the same molecule, the “Population Tubulin-Different-Phenotype (%)” value (Fibroblast [1]; [12]) was 28%, the “Total Cell Count” value (Fibroblast [1]; [12]) was 87 and the “Population Apoptotic (%)” value (Fibroblast [1]; [13]) was 85%. The “Population Fragmented Nuclei (%)” value (Fibroblast [1]; [13]) was 52%, the “Population Healthy Nuclei (%)” value (Fibroblast [1]; [13]) was 40% and the “Population Hoechst High Intensity Objects (%)” value (Fibroblast [1]; [13]) was 20%. For the same molecule, the “Population Membrane Permeable-Phenotype (%)” value (Fibroblast [1]; [13]) was 35%, the “Population Mitochondria Different-Phenotype (%)” value (Fibroblast [1]; [13]) was 0% and the “Population Mitotic Cells (%)” value (Fibroblast [1]; [13]) was 14%. The “Population Normal (%)” value (Fibroblast [1]; [13]) was 79%, the “Population Pyknosed Nuclei (%)” value (Fibroblast [1]; [13]) was 7% and the “Population Tubulin-Different-Phenotype (%)” value (Fibroblast [1]; [13]) was 35%. The “Total Cell Count” value (Fibroblast [1]; [13]) was 116, the “Population Apoptotic (%)” value (Fibroblast [1]; [14]) was 66% and the “Population Fragmented Nuclei (%)” value (Fibroblast [1]; [14]) was 37%. For the same molecule, the “Population Healthy Nuclei (%)” value (Fibroblast [1]; [14]) was 58%, the “Population Hoechst High Intensity Objects (%)” value (Fibroblast [1]; [14]) was 14% and the “Population Membrane Permeable-Phenotype (%)” value (Fibroblast [1]; [14]) was 24%. For the same molecule, the “Population Mitochondria Different-Phenotype (%)” value (Fibroblast [1]; [14]) was 4%, the “Population Mitotic Cells (%)” value (Fibroblast [1]; [14]) was 33% and the “Population Normal (%)” value (Fibroblast [1]; [14]) was 85%. For the same molecule, the “Population Pyknosed Nuclei (%)” value (Fibroblast [1]; [14]) was 3%, the “Population Tubulin-Different-Phenotype (%)” value (Fibroblast [1]; [14]) was 46% and the “Total Cell Count” value (Fibroblast [1]; [14]) was 99. The “Growth Rate” value (HEK-293T; [15]) was 1, the “Growth Rate” value (HEK-293T; 0 h, replicate number 2, timepoint 0 hours) was 0 and the “Growth Rate” value (HEK-293T; [16]) was 0. The “Growth Rate” value (HEK-293T; [17]) was 0, the “Growth Rate” value (HEK-293T; [18]) was 0 and the “Growth Rate” value (HEK-293T; [19]) was 0. The “Growth Rate” value (Fibroblast [2]; [15]) was 0, the “Growth Rate” value (Fibroblast [2]; [16]) was 0 and the “Growth Rate” value (Fibroblast [2]; [17]) was 0. The “Growth Rate” value (Fibroblast [2]; 12 h, replicate number 2, timepoint 12 hours) was 1, the “Growth Rate” value (Fibroblast [2]; [18]) was 0 and the “Growth Rate” value (Fibroblast [2]; [19]) was 0. For the same molecule, the “Growth Rate” value (U2OS; [15]) was 0, the “Growth Rate” value (U2OS; [17]) was 1 and the “Growth Rate” value (U2OS; [18]) was 1. For the same molecule, the “Growth Rate” value (U2OS; [19]) was 0.
